# Source: ChEMBL document CHEMBL2321860, “2-Arylpyrazolo[4,3-d]pyrimidin-7-amino derivatives as new potent and selective human A3 adenosine receptor antagonists. Molecular modeling studies and pharmacological evaluation” (J Med Chem, 2013)
# pIC50, pKi: −log10 of the molar value. The source made the active and inactive calls. The rule behind the calls is not given here.
# Target: T1, Adenosine receptor A3 (Homo sapiens, UniProt P0DMS8)
# T1 sequence (P0DMS8 whole entry): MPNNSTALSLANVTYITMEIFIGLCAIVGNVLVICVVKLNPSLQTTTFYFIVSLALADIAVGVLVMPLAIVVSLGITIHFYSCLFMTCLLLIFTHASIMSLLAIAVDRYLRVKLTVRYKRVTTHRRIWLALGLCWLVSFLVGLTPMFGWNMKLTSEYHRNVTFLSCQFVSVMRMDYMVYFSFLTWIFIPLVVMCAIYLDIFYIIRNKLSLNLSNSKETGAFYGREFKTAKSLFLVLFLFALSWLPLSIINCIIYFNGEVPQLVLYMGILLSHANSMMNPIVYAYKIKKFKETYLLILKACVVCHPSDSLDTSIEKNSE
# Experiment: Displacement of [125I]AB-MECA from human A3 adenosine receptor expressed in CHO cells after 60 mins by scintillation counting analysis
# Assay type: cell-based
row,SMILES,pKi
1,Cc1nc(NC(=O)Cc2ccccc2)c2nn(-c3ccccc3)cc2n1,6.92
2,O=C(c1ccco1)N(C(=O)c1ccco1)c1nc(-c2ccccc2)nc2cn(-c3ccccc3)nc12,7.12
3,O=C(Cc1ccccc1)Nc1nc(-c2ccccc2)nc2cn(-c3ccccc3)nc12,7.74
4,Cc1nc(NC(=O)c2ccncc2)c2nn(-c3ccccc3)cc2n1,8.28
5,Cc1nc(NC(=O)c2ccccc2)c2nn(-c3ccccc3)cc2n1,8.25
6,O=C(Nc1nc(-c2ccccc2)nc2cn(-c3ccccc3)nc12)c1ccncc1,7.60
7,Cc1nc(NC(=O)c2cccnc2)c2nn(-c3ccccc3)cc2n1,8.28
8,COc1ccc(-n2cc3nc(-c4ccccc4)nc(N)c3n2)cc1,7.12
9,O=C(Nc1nc(-c2ccccc2)nc2cn(-c3ccccc3)nc12)c1ccco1,7.62
10,Cc1nc(NC(=O)c2ccco2)c2nn(-c3ccccc3)cc2n1,7.70
11,CC(=O)Nc1nc(C)nc2cn(-c3ccccc3)nc12,6.52
12,COc1ccc(-n2cc3nc(-c4ccccc4)nc(NC(=O)c4ccccc4)c3n2)cc1,7.74
13,COc1ccc(C(=O)Nc2nc(-c3ccccc3)nc3cn(-c4ccccc4)nc23)cc1,8.14
14,CC(=O)Nc1nc(-c2ccccc2)nc2cn(-c3ccccc3)nc12,7.49

# Target: T2, Adenosine receptor A1 (Homo sapiens, UniProt P30542)
# T2 sequence (P30542 whole entry): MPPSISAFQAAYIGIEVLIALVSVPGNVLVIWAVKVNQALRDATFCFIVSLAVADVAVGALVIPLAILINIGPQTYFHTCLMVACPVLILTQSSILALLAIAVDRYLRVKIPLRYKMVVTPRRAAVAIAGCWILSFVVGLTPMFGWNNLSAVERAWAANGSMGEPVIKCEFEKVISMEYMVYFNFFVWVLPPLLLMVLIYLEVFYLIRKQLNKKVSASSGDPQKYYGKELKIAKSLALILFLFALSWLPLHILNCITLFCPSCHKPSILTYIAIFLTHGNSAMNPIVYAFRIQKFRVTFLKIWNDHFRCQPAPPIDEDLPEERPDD
# Experiment: Displacement of [3H]DPCPX from human A1 adenosine receptor expressed in CHO cells after 120 mins by scintillation counting analysis
# Assay type: cell-based
row,SMILES,pKi
1,Cc1nc(NC(=O)Cc2ccccc2)c2nn(-c3ccccc3)cc2n1,6.29

# Target: T3, Adenosine receptor A2b (Homo sapiens) (UniProt P29275)
# T3 sequence (whole entry): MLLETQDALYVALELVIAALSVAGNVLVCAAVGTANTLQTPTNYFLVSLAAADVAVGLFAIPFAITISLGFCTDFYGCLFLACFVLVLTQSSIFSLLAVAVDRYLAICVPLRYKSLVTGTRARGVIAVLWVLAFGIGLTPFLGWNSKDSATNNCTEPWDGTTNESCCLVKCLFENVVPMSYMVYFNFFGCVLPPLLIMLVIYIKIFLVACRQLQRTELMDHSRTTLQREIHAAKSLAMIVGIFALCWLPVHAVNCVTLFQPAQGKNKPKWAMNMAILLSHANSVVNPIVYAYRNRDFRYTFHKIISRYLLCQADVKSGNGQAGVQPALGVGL
# Experiment: Inhibition of human A2B adenosine receptor transfected in CHO cells assessed as inhibition of NECA-induced cyclic AMP production at 1 uM after 10 mins by competitive protein binding assay
# Assay type: cell-based
# How it was run: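 Human A2B CHO cells (1 × 10⁶/assay) preincubated 10 min at 37 °C in buffer with adenosine deaminase (2 IU/mL) and Ro 20-1724. Antagonist inhibition of 200 nM NECA-stimulated cAMP measured; reaction stopped with TCA. cAMP quantified by [3H]cAMP competition with adrenal binding protein. IC50 by sigmoid fit, mean SEM of four experiments; % inhibition at 1 μM.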
row,SMILES,inhibition
1,COc1ccc(C(=O)Nc2nc(C)nc3cn(-c4ccccc4)nc23)cc1,1%
2,Cc1nc(NC(=O)Cc2ccccc2)c2nn(-c3ccccc3)cc2n1,1%
3,O=C(c1ccco1)N(C(=O)c1ccco1)c1nc(-c2ccccc2)nc2cn(-c3ccccc3)nc12,1%
4,O=C(Cc1ccccc1)Nc1nc(-c2ccccc2)nc2cn(-c3ccccc3)nc12,2%
5,Cc1nc(NC(=O)c2ccccc2)c2nn(-c3ccccc3)cc2n1,2%
6,O=C(Nc1nc(-c2ccccc2)nc2cn(-c3ccccc3)nc12)c1ccncc1,1%
7,Cc1nc(NC(=O)c2cccnc2)c2nn(-c3ccccc3)cc2n1,1%
8,COc1ccc(-n2cc3nc(-c4ccccc4)nc(N)c3n2)cc1,3%
9,O=C(Nc1nc(-c2ccccc2)nc2cn(-c3ccccc3)nc12)c1ccco1,1%
10,Cc1nc(NC(=O)c2ccco2)c2nn(-c3ccccc3)cc2n1,1%
11,CC(=O)Nc1nc(C)nc2cn(-c3ccccc3)nc12,5%
12,COc1ccc(-n2cc3nc(-c4ccccc4)nc(NC(=O)c4ccccc4)c3n2)cc1,2%
13,COc1ccc(C(=O)Nc2nc(-c3ccccc3)nc3cn(-c4ccccc4)nc23)cc1,1%
14,CC(=O)Nc1nc(-c2ccccc2)nc2cn(-c3ccccc3)nc12,2%

# Target: T1, Adenosine receptor A3
# Experiment: Inhibition of human A3 adenosine receptor transfected in CHO cells assessed as inhibition of forskolin-induced cyclic AMP production after 10 mins by competitive protein binding assay in presence of CI-IB-MECA
# Assay type: functional, cell-based
# How it was run: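 Human A3 CHO cells (1 × 10⁶/assay) preincubated 10 min at 37 °C with adenosine deaminase and Ro 20-1724. Antagonist potency measured against 100 nM Cl-IB-MECA-mediated inhibition of 1 μM forskolin-stimulated cAMP. cAMP quantified by [3H]cAMP competition binding. IC50 by sigmoid regression, mean SEM of four experiments.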
row,SMILES,pIC50
1,O=C(Cc1ccccc1)Nc1nc(-c2ccccc2)nc2cn(-c3ccccc3)nc12,7.21
2,Cc1nc(NC(=O)c2ccccc2)c2nn(-c3ccccc3)cc2n1,7.71
3,COc1ccc(-n2cc3nc(-c4ccccc4)nc(NC(=O)c4ccccc4)c3n2)cc1,7.20
4,CC(=O)Nc1nc(-c2ccccc2)nc2cn(-c3ccccc3)nc12,6.99

# Test system: Astrocyte
# Experiment: Antiapoptotic activity against Sprague-Dawley rat astrocytes assessed as reduction of oxaliplatin-induced caspase-3 activity at 0.1 to 10 uM after 4 hrs by fluorimetric assay
# Assay type: functional, cell-based
# How it was run: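 Primary cortical astrocytes from newborn (P1–P3) rats, GFAP-positive, used 21 days after isolation and serum-starved overnight. Cells were exposed to 100 μM oxaliplatin for 4 h with test compound co-incubated. Lysates were incubated with 0.025 mM Z-DEVD-R110 at 25 °C for 30 min and read by fluorescence (ex 496/em 520 nm). Output is % of untreated control, mean SEM.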
row,SMILES,Activity
1,O=C(Cc1ccccc1)Nc1nc(-c2ccccc2)nc2cn(-c3ccccc3)nc12,Active
2,Cc1nc(NC(=O)c2ccccc2)c2nn(-c3ccccc3)cc2n1,Active
3,COc1ccc(-n2cc3nc(-c4ccccc4)nc(NC(=O)c4ccccc4)c3n2)cc1,Active

# Target: Adenosine receptor A2a (Homo sapiens, UniProt P29274)
# Experiment: Displacement of [3H]ZM241385 from human A2A adenosine receptor expressed in CHO cells at 1 uM after 60 mins by scintillation counting analysis
# Assay type: cell-based
# How it was run: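 Human A2A CHO membranes (50 μg protein) incubated with 1 nM [3H]ZM-241385 in 50 mM Tris-HCl, 10 mM MgCl2, pH 7.4, for 60 min at 4 °C, using 6–8 concentrations or 1 μM for % inhibition. Nonspecific binding defined with 1 μM ZM-241385. Ki via Cheng–Prusoff, mean SEM of four assays in duplicate.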
# Chain of Adenosine receptor A2a (P29274 whole entry): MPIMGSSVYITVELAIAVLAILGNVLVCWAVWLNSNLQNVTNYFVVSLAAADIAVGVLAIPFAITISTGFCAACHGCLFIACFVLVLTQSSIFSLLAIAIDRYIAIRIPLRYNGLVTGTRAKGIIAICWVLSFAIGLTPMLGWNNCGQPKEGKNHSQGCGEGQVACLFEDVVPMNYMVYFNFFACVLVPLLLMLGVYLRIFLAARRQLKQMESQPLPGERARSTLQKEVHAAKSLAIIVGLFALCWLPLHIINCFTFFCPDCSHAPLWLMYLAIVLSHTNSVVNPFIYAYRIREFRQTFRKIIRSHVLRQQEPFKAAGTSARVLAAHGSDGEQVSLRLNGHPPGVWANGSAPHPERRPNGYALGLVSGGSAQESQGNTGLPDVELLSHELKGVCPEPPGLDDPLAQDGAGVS
row,SMILES,inhibition
1,COc1ccc(C(=O)Nc2nc(C)nc3cn(-c4ccccc4)nc23)cc1,1%
2,Cc1nc(NC(=O)Cc2ccccc2)c2nn(-c3ccccc3)cc2n1,13%
3,O=C(c1ccco1)N(C(=O)c1ccco1)c1nc(-c2ccccc2)nc2cn(-c3ccccc3)nc12,1%
4,O=C(Cc1ccccc1)Nc1nc(-c2ccccc2)nc2cn(-c3ccccc3)nc12,5%
5,Cc1nc(NC(=O)c2ccncc2)c2nn(-c3ccccc3)cc2n1,1%
6,Cc1nc(NC(=O)c2ccccc2)c2nn(-c3ccccc3)cc2n1,1%
7,O=C(Nc1nc(-c2ccccc2)nc2cn(-c3ccccc3)nc12)c1ccncc1,1%
8,Cc1nc(NC(=O)c2cccnc2)c2nn(-c3ccccc3)cc2n1,1%
9,COc1ccc(-n2cc3nc(-c4ccccc4)nc(N)c3n2)cc1,35%
10,O=C(Nc1nc(-c2ccccc2)nc2cn(-c3ccccc3)nc12)c1ccco1,1%
11,Cc1nc(NC(=O)c2ccco2)c2nn(-c3ccccc3)cc2n1,1%
12,CC(=O)Nc1nc(C)nc2cn(-c3ccccc3)nc12,4%
13,COc1ccc(-n2cc3nc(-c4ccccc4)nc(NC(=O)c4ccccc4)c3n2)cc1,1%
14,COc1ccc(C(=O)Nc2nc(-c3ccccc3)nc3cn(-c4ccccc4)nc23)cc1,1%
15,CC(=O)Nc1nc(-c2ccccc2)nc2cn(-c3ccccc3)nc12,5%

# Target: T4, Adenosine receptor A3 (Rattus norvegicus) (UniProt P28647)
# T4 sequence (whole entry): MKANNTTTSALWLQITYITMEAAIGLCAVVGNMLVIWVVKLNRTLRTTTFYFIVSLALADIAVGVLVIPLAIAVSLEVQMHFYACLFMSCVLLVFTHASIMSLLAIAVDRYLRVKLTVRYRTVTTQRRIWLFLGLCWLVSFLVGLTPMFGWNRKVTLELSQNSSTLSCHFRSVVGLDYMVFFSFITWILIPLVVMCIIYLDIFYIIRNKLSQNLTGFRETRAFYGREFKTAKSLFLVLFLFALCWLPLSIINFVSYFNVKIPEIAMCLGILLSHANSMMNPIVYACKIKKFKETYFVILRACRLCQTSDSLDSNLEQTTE
# Experiment: Displacement of [125I]AB-MECA from rat A3 adenosine receptor expressed in HEK293 cells at 1 uM after 60 mins by scintillation counting analysis
# Assay type: cell-based
# How it was run: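 Rat A3 receptor in HEK293 membranes (10 μg protein) incubated with 0.5 nM [125I]AB-MECA in 50 mM Tris-HCl, 10 mM MgCl2, 1 mM EDTA, pH 7.4, for 60 min at 37 °C. Nonspecific binding defined with 1 μM AB-MECA. Filtration then scintillation counting. Output is % inhibition at 1 μM.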
row,SMILES,inhibition
1,O=C(Cc1ccccc1)Nc1nc(-c2ccccc2)nc2cn(-c3ccccc3)nc12,2%
2,Cc1nc(NC(=O)c2ccccc2)c2nn(-c3ccccc3)cc2n1,6%
3,COc1ccc(-n2cc3nc(-c4ccccc4)nc(NC(=O)c4ccccc4)c3n2)cc1,12%

# Target: T5, Adenosine receptor A1 (Homo sapiens) (UniProt P30542)
# T5 sequence (whole entry): T2 sequence (P30542 whole entry)
# Experiment: Displacement of [3H]DPCPX from human A1 adenosine receptor expressed in CHO cells at 1 uM after 120 mins by scintillation counting analysis
# Assay type: cell-based
row,SMILES,inhibition
1,COc1ccc(C(=O)Nc2nc(C)nc3cn(-c4ccccc4)nc23)cc1,4%
2,O=C(c1ccco1)N(C(=O)c1ccco1)c1nc(-c2ccccc2)nc2cn(-c3ccccc3)nc12,3%
3,O=C(Cc1ccccc1)Nc1nc(-c2ccccc2)nc2cn(-c3ccccc3)nc12,5%
4,Cc1nc2cn(-c3ccccc3)nc2c(=O)[nH]1,1%
5,Cc1nc(NC(=O)c2ccncc2)c2nn(-c3ccccc3)cc2n1,12%
6,Cc1nc(NC(=O)c2ccccc2)c2nn(-c3ccccc3)cc2n1,30%
7,O=C(Nc1nc(-c2ccccc2)nc2cn(-c3ccccc3)nc12)c1ccncc1,1%
8,Cc1nc(NC(=O)c2cccnc2)c2nn(-c3ccccc3)cc2n1,12%
9,COc1ccc(-n2cc3nc(-c4ccccc4)nc(N)c3n2)cc1,12%
10,O=C(Nc1nc(-c2ccccc2)nc2cn(-c3ccccc3)nc12)c1ccco1,11%
11,Cc1nc(NC(=O)c2ccco2)c2nn(-c3ccccc3)cc2n1,20%
12,CC(=O)Nc1nc(C)nc2cn(-c3ccccc3)nc12,25%
13,COc1ccc(-n2cc3nc(-c4ccccc4)nc(NC(=O)c4ccccc4)c3n2)cc1,3%
14,COc1ccc(C(=O)Nc2nc(-c3ccccc3)nc3cn(-c4ccccc4)nc23)cc1,3%
15,CC(=O)Nc1nc(-c2ccccc2)nc2cn(-c3ccccc3)nc12,5%
